Results from ChEMBL document CHEMBL4480390, “Cink4T, a quinazolinone-based dual inhibitor of Cdk4 and tubulin polymerization, identified via ligand-based virtual screening, for efficient anticancer therapy” (Eur J Med Chem, 2019).
The source made the active and inactive calls. No cut-off for these calls is given here.

Key:
[1] = biological target: CDK9/cyclin T1 (Homo sapiens, UniProt P50750); experiment: Inhibition of N-terminal GST-HIS6 fusion protein tagged human full length CDK9 (M1 to F372 residues)/N-terminal HIS6-fused human Cyclin-T1 (M1 to K726 residues) expressed in Sf9 cells using RBCTF as substrate measured after 1 hr by ADP-glo luminescence assay
CDK9/cyclin T1, sequence (O60563 whole entry, the tested form may be a part): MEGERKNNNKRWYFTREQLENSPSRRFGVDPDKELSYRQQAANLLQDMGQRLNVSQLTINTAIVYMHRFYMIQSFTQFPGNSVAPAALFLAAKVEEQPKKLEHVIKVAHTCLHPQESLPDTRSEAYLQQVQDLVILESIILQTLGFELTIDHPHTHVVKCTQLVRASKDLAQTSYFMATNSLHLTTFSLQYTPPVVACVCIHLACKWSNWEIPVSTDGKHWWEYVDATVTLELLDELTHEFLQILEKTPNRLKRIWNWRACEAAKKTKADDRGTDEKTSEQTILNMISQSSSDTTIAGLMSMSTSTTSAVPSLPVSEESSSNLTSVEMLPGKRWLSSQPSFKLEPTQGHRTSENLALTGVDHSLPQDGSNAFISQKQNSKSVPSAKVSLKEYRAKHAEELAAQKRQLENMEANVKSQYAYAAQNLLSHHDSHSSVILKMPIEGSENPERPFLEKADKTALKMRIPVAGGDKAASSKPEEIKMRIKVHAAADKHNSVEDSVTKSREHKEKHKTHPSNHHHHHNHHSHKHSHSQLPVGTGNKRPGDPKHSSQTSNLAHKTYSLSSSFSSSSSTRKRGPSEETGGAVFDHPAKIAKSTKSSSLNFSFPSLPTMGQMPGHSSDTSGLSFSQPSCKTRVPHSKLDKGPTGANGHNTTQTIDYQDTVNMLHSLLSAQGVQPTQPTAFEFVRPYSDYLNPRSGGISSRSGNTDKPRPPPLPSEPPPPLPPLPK
CDK9/cyclin T1, sequence (P50750 whole entry, the tested form may be a part): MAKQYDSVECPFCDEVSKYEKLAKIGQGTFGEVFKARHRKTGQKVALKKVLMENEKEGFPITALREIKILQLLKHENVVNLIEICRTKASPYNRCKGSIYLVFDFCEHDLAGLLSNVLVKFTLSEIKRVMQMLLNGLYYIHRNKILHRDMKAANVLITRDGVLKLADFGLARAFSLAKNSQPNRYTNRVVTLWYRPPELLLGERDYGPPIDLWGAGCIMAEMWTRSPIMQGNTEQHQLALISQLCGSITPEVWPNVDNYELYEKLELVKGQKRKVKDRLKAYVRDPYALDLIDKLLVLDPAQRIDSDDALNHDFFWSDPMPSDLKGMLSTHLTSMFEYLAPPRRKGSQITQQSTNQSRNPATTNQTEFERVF

[2] = biological target: CDK6/cyclin D1 (Homo sapiens, UniProt Q00534); experiment: Inhibition of CDK6/cyclin D1 (unknown origin) using RBER-CHKtide as substrate measured after 1 hr by ADP-glo luminescence assay; type: protein-complex assay
CDK6/cyclin D1, sequence (P24385 whole entry): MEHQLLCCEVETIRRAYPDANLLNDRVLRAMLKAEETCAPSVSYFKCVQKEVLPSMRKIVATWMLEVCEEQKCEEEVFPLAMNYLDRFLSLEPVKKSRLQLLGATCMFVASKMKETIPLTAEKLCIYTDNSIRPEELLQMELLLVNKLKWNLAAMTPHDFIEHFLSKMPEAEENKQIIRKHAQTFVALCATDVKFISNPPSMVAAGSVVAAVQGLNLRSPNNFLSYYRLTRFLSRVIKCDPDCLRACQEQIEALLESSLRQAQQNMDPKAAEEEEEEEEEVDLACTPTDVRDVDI
CDK6/cyclin D1, sequence (Q00534 whole entry): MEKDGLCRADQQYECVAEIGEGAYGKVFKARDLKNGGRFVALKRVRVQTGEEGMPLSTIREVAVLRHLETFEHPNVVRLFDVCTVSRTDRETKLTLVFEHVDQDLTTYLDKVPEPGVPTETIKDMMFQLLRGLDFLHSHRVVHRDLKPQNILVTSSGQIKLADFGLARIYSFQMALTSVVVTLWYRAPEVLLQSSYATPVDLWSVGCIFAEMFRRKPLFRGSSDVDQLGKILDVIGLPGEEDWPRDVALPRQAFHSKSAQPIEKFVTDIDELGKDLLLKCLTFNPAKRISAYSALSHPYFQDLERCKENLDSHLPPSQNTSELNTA
Method in brief: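 ADP-Glo kinase assay with 200 ng Cdk-cyclin enzyme, ATP (125 µM in 2.5x mix) and 25 µg substrate (RBCTF or RBER-CHKtide, per Cdk). Buffer: Tris, MgCl2, BSA, DTT, MnCl2 cofactor, DMSO. Reaction 1 h at 21°C; ADP-Glo 40 min, then detection reagent 40 min. Luminescence read. IC50 by 4-parameter fit; three independent experiments.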

[3] = biological target: T1, Cytochrome P450 1A1 (Homo sapiens, UniProt P04798); experiment: Inhibition of recombinant human CYP1A1 expressed in baker's yeast-derived microsomes using 7-ethoxyresorufin as substrate by fluorescence assay; type: ADME
T1 sequence (P04798 whole entry): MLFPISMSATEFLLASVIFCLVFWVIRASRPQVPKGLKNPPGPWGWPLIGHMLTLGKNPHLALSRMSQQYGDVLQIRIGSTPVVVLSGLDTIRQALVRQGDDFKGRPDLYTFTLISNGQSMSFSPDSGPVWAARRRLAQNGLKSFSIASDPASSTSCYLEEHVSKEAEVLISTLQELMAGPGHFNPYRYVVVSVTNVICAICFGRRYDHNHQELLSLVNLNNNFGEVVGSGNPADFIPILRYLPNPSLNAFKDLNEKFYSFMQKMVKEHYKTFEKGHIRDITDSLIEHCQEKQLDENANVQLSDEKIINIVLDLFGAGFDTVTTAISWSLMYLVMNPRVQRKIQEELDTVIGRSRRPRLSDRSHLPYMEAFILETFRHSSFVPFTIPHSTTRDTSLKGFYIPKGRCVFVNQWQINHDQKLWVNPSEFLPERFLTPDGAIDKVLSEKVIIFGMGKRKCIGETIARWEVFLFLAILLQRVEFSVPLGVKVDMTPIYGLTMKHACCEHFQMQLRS

[4] = biological target: T2, Cytochrome P450 1B1 (Homo sapiens, UniProt Q16678); experiment: Inhibition of recombinant human CYP1B1 expressed in baker's yeast-derived microsomes using 7-ethoxyresorufin as substrate by fluorescence assay
T2 sequence (Q16678 whole entry): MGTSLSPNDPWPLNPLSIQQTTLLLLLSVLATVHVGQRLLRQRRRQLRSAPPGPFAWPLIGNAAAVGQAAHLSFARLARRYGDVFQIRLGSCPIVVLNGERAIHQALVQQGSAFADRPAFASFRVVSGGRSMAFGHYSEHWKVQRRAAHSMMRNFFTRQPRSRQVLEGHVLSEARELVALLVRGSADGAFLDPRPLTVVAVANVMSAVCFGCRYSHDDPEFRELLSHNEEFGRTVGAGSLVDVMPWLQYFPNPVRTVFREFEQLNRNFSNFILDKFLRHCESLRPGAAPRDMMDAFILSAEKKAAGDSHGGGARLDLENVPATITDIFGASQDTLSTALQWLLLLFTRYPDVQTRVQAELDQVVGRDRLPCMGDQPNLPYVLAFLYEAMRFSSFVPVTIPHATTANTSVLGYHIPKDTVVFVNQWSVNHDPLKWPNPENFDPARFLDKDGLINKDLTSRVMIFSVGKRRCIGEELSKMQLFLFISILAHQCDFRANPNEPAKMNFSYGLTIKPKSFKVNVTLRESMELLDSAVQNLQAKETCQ

[5] = system: T47D; experiment: Cell cycle arrest in human T47D cells assessed as ratio of G1 to S phase at 0.75 uM measured after 18 hrs by propidium iodide staining based flow cytometry (reference value: 2.65); type: functional
[6] = system: T47D; experiment: Cell cycle arrest in human T47D cells assessed as accumulation at sub-G1 phase at 1.5 uM measured after 18 hrs by propidium iodide staining based flow cytometry relative to control; type: functional
[7] = biological target: Cyclin-dependent kinase 4/cyclin D1 (Homo sapiens) (UniProt P11802+P24385); experiment: Inhibition of CDK4/cyclin D1 in human T47D cells assessed as reduction in phosphorylation of pRb at Ser780 residues at 0.75 to 1.5 uM measured after 18 hrs by Western blot analysis; type: cell-based
Method in brief: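 T47D cells left untreated or treated 18 h at 0.75 or 1.5 µM. Western blots probed with phospho-specific pRb antibodies (Ser780, Ser795, Ser807/811) and a total-pRb antibody; HRP-conjugated secondary for detection.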

[8] = system: T47D; experiment: Cell cycle arrest in human T47D cells assessed as accumulation at G0/G1 phase at 0.75 uM treated 18 hrs post serum-starvation measured after 18 hrs in presence of fresh medium containing FBS by propidium iodide staining based flow cytometry (reference value: 60.3%); type: functional
[9] = system: T47D; experiment: Cell cycle arrest in human T47D cells assessed as accumulation at G0/G1 phase at 1.5 uM treated 18 hrs post serum-starvation measured after 18 hrs in presence of fresh medium containing FBS by propidium iodide staining based flow cytometry (reference value: 60.3%); type: functional
[10] = system: T47D; experiment: Cell cycle arrest in human T47D cells assessed as accumulation at sub-G1 phase at 1.5 uM treated 18 hrs post serum-starvation measured after 18 hrs in presence of fresh medium containing FBS by propidium iodide staining based flow cytometry relative to control; type: functional
[11] = system: Calu-1; experiment: Cell cycle arrest in human Calu1 cells assessed as accumulation at G0/G1 phase at 0.9 uM treated 18 hrs post serum-starvation measured after 18 hrs in presence of fresh medium containing FBS by propidium iodide staining based flow cytometry (reference value: 69.2%); type: functional
[12] = system: MDA-MB-468; experiment: Cell cycle arrest in human MDA-MB-468 cells assessed as accumulation at sub-G1 phase at 10.85 uM measured after 18 hrs by propidium iodide staining based flow cytometry relative to control; type: functional
[13] = system: MDA-MB-468; experiment: Cell cycle arrest in human MDA-MB-468 cells assessed as accumulation at sub-G1 phase at 22 uM measured after 18 hrs by propidium iodide staining based flow cytometry relative to control; type: functional
[14] = system: A549; experiment: Cell cycle arrest in human A549 cells assessed as accumulation at G0/G1 phase at 0.8 uM measured after 18 hrs by propidium iodide staining based flow cytometry (reference value: 58%); type: functional
[15] = system: A549; experiment: Up regulation of cyclin-B1 expression in human A549 cells at 0.8 to 1.6 uM measured after 18 hrs by Western blot analysis; type: functional, cell-based
[16] = system: A549; experiment: Effect on CDK1 expression in human A549 cells at 0.8 to 1.6 uM measured after 18 hrs by Western blot analysis; type: functional, cell-based
[17] = system: A549; experiment: Cell cycle arrest in human A549 cells assessed as accumulation at G2/M phase at 0.8 uM treated 32 hrs post mimosine addition measured after 18 hrs in presence of fresh medium by propidium iodide staining based flow cytometry (reference value: 14%); type: functional
[18] = system: A549; experiment: Cell cycle arrest in human A549 cells assessed as ratio of G1 to S phase at 1.6 uM treated 32 hrs post mimosine addition measured after 18 hrs in presence of fresh medium by propidium iodide staining based flow cytometry (reference value: 2.5); type: functional

IC50 [1]: > 100 µM | IC50 [2]: > 100 µM | IC50 [3]: > 5 µM | IC50 [4]: > 5 µM | inhibition [7]: Active
SMILES: O=C(COc1ccc(-c2nc3ccccc3c(=O)[nH]2)cc1)Nc1cccc(Cl)c1
Ratio [5]: 22 | Activity [6]: 20% | Activity [8]: 77% | Activity [9]: 68.1% | Activity [10]: 18.6% | Activity [11]: 75% | Activity [12]: 0% | Activity [13]: 0% | Activity [14]: 65% | Activity [15]: inactive | Activity [16]: inactive | Activity [17]: 35% | Ratio [18]: 0.6
